Test results as given in ChEMBL document CHEMBL1122233, “Antihypertensive 9-substituted 1-oxa-4,9-diazaspiro[5.5]undecan-3-ones” (J Med Chem, 1983).

How the values were obtained:
[1] = test system: Rattus norvegicus; experiment: (§1) Percentage fall in systolic blood pressure after 2 hours at 50 mg/kg given perorally; type: functional, Artery; conditions: route oral
Procedure, shortened: (§2)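 Male Okamoto-Aoki SHR, four per group, with a concurrent vehicle control group. Oral dosing in water (0.1 mL/10 g) on two consecutive mornings. After the day-2 dose, rats were restrained in a 30 °C chamber. Tail-cuff systolic pressure was taken at 1-4 h from four traces per rat. Result is % decrease versus control mean, by 1-tailed t test, p ≤ 0.05.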

[2] = test system: Rattus norvegicus; experiment: (§3) Percentage fall in systolic blood pressure after 4 hours at 50 mg/kg given perorally; type: functional, Artery; conditions: route oral; procedure, shortened: as §2
[3] = test system: Rattus norvegicus; experiment: (§4) Percentage fall in systolic blood pressure after 3 hours at 50 mg/kg given perorally; type: functional, Artery; conditions: route oral; procedure, shortened: as §2
[4] = test system: Rattus norvegicus; experiment: (§5) Percentage fall in systolic blood pressure after 1 hr at 50 mg/kg given perorally; type: functional, Artery; conditions: route oral; procedure, shortened: as §2
[5] = test system: Rattus norvegicus; experiment: as §4; type: functional, organism-based; design: dose 50 mg/kg; conditions: Artery; procedure, shortened: as §2
[6] = test system: Rattus norvegicus; experiment: as §1; type: functional, organism-based; design: dose 50 mg/kg; conditions: Artery; procedure, shortened: as §2
[7] = test system: Rattus norvegicus; experiment: as §3; type: functional, organism-based; design: dose 50 mg/kg; conditions: Artery; procedure, shortened: as §2
[8] = test system: Rattus norvegicus; experiment: as §5; type: functional, organism-based; design: dose 50 mg/kg; conditions: Artery
Procedure, shortened: (§6)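 Male Okamoto-Aoki spontaneously hypertensive rats, trained, in groups of four matched for mean systolic pressure; five treated groups and one vehicle control run concurrently. Oral dosing in water (solution or suspension, 0.1 mL/10 g) on two consecutive mornings. On day 2, rats were restrained at 30.0 ± 1.0 °C and tail-cuff systolic pressure recorded at 1–4 h; percent fall versus control, 1-tail t test, p ≤ 0.05.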

[9] = test system: Rattus norvegicus; experiment: (§7) Percentage fall in systolic blood pressure after 1 hr at 12.5 mg/kg given perorally; type: functional, Artery; conditions: route oral; procedure, shortened: as §2
[10] = test system: Rattus norvegicus; experiment: Percentage fall in systolic blood pressure after 2 hours at 12.5 mg/kg given perorally; type: functional, Artery; conditions: route oral; procedure, shortened: as §2
[11] = test system: Rattus norvegicus; experiment: (§8) Percentage fall in systolic blood pressure after 4 hours at 12.5 mg/kg given perorally; type: functional, Artery; conditions: route oral; procedure, shortened: as §2
[12] = test system: Rattus norvegicus; experiment: Percentage fall in systolic blood pressure after 3 hours at 12.5 mg/kg given perorally; type: functional, Artery; conditions: route oral; procedure, shortened: as §2
[13] = test system: Rattus norvegicus; experiment: as §8; type: functional, organism-based; design: dose 12.5 mg/kg; conditions: Artery; procedure, shortened: as §2
[14] = test system: Rattus norvegicus; experiment: Percentage fall in systolic blood pressure after 3 hr at 12.5 mg/kg given perorally; type: functional, organism-based; design: dose 12.5 mg/kg; conditions: Artery; procedure, shortened: as §6
[15] = test system: Rattus norvegicus; experiment: Percentage fall in systolic blood pressure after 4 hr at 12.5 mg/kg given perorally; type: functional, organism-based; design: dose 12.5 mg/kg; conditions: Artery; procedure, shortened: as §6
[16] = test system: Rattus norvegicus; experiment: as §7; type: functional, organism-based; design: dose 12.5 mg/kg; conditions: Artery; procedure, shortened: as §6
[17] = test system: Rattus norvegicus; experiment: Percentage fall in systolic blood pressure after 2 hr at 12.5 mg/kg given perorally; type: functional, organism-based; design: dose 12.5 mg/kg; conditions: Artery; procedure, shortened: as §6
[18] = test system: Rattus norvegicus; experiment: Percentage fall in systolic blood pressure after 3 hours at 25 mg/kg given perorally; type: functional, Artery; conditions: route oral; procedure, shortened: as §6
[19] = test system: Rattus norvegicus; experiment: Percentage fall in systolic blood pressure after 4 hours at 25 mg/kg given perorally; type: functional, Artery; conditions: route oral; procedure, shortened: as §6
[20] = test system: Rattus norvegicus; experiment: Percentage fall in systolic blood pressure after 1 hr at 25 mg/kg given perorally; type: functional, Artery; conditions: route oral; procedure, shortened: as §6
[21] = test system: Rattus norvegicus; experiment: Percentage fall in systolic blood pressure after 2 hours at 25 mg/kg given perorally; type: functional, Artery; conditions: route oral; procedure, shortened: as §6
[22] = test system: Rattus norvegicus; experiment: Percentage fall in systolic blood pressure after 2 hr at 25 mg/kg given perorally; type: functional, Artery; conditions: route oral, 25 mg/kg; procedure, shortened: as §6
[23] = test system: Rattus norvegicus; experiment: Percentage fall in systolic blood pressure after 3 hr at 25 mg/kg given perorally; type: functional, Artery; conditions: route oral, 25 mg/kg; procedure, shortened: as §6

| SMILES | Decrease in SBP [1] | Decrease in SBP [2] | Decrease in SBP [3] | Decrease in SBP [4] | Decrease in SBP [5] | Decrease in SBP [7] | further results |
| --- | --- | --- | --- | --- | --- | --- | --- |
| CCC1NC(=O)COC12CCN(CC(O)C1COc3ccccc3O1)CC2 (centres undefined) | 44% | 26% | 36% | 40% |  |  |  |
| CCC1OC2(CCN(CCc3c[nH]c4ccccc34)CC2)CN(C)C1=O (centres undefined) |  |  |  | 16% | Not significant | Not significant | Decrease in SBP [6]: Not significant |
| O=C1COC2(CCN(CCc3c[nH]c4ccccc34)CC2)C(c2ccccc2)N1 (centres undefined) | 19% |  |  | 21% | Not significant | Not significant |  |
| CC(=O)NCC1CCN(CCc2c[nH]c3ccccc23)CC1 | 26% | 26% | 15% | 30% |  |  |  |
| COCC(=O)NCC1CCN(CCc2c[nH]c3ccccc23)CC1 | 18% | 26% | 13% | 20% |  |  |  |
| CCC1N(C)C(=O)COC12CCN(CCc1c[nH]c3ccccc13)CC2 (centres undefined) |  |  |  |  | Not significant | Not significant | Decrease in SBP [8]: Not significant; Decrease in SBP [6]: Not significant |
| CN1CC2(CCN(CCc3c[nH]c4ccccc34)CC2)OCC1=O | 44% | 26% | 34% | 50% |  |  | Decrease in SBP [9]: 25%; Decrease in SBP [10]: 19%; Decrease in SBP [11]: 17%; Decrease in SBP [12]: 20% |
| CC1NC(=O)COC12CCN(CCc1c[nH]c3ccccc13)CC2 (centres undefined) | 48% | 50% | 41% | 56% |  |  | Decrease in SBP [9]: 24%; Decrease in SBP [13]: Not significant; Decrease in SBP [10]: 36%; Decrease in SBP [12]: 24% |
| COC1(CNC(=O)c2ccccc2)CCN(CCc2c[nH]c3ccccc23)CC1 | 28% |  | 22% | 30% |  | Not significant |  |
| COc1ccc(CCN2CCC3(CC2)CNC(=O)CO3)cc1 |  |  |  |  |  |  | Decrease in SBP [14]: Not significant; Decrease in SBP [15]: Not significant; Decrease in SBP [16]: Not significant; Decrease in SBP [17]: Not significant |
| CCN1CC2(CCN(CCCC(=O)c3ccc(F)cc3)CC2)OCC1=O |  |  |  |  |  |  | Decrease in SBP [18]: 27%; Decrease in SBP [19]: 13%; Decrease in SBP [20]: 35%; Decrease in SBP [21]: 31% |
| COc1cc2c(cc1OC)[C@@H]1C[C@@]3(CCN1CC2)CN(C)C(=O)CO3 |  |  |  |  | Not significant | Not significant | Decrease in SBP [8]: Not significant; Decrease in SBP [6]: Not significant |
| CN1CC2(CCN(CC(O)C3COc4ccccc4O3)CC2)OCC1=O (stereo in doubt; 61) |  |  |  |  |  |  | Decrease in SBP [14]: Not significant |
| CCN1C(=O)COC2(CCN(CCc3c[nH]c4ccccc34)CC2)C1C (centres undefined) |  |  |  | 20% | Not significant | Not significant | Decrease in SBP [6]: Not significant |
| O=C1COC2(CCN(CCc3c[nH]c4ccccc34)CC2)CN1Cc1ccccc1 |  |  |  | 18% | Not significant | Not significant | Decrease in SBP [6]: Not significant |
| NCC1CCN(CCc2c[nH]c3ccccc23)CC1 | 24% | 20% |  | 20% | Not significant |  |  |

| SMILES | Decrease in SBP [1] | Decrease in SBP [2] | Decrease in SBP [3] | Decrease in SBP [4] | Decrease in SBP [5] | Decrease in SBP [7] | further results |
| --- | --- | --- | --- | --- | --- | --- | --- |
| COc1ccc(CCN2CCC3(CC2)CNC(=O)CO3)cc1OC |  |  |  |  | Not significant | Not significant | Decrease in SBP [8]: Not significant; Decrease in SBP [6]: Not significant |
| O=C1COC2(CCN(CCC(=O)c3ccc(F)cc3)CC2)CN1 |  |  |  |  |  |  | Decrease in SBP [19]: 20%; Decrease in SBP [20]: 27%; Decrease in SBP [21]: 24% |
| CC1N(C)C(=O)COC12CCN(CCc1c[nH]c3ccccc13)CC2 (centres undefined) | 22% |  |  | 29% | Not significant | Not significant |  |
| CCC1OC2(CCN(CCc3c[nH]c4ccccc34)CC2)CNC1=O (centres undefined) | 23% |  | 15% | 26% |  | Not significant |  |
| O=C1COC2(CCN(C3CCc4ccccc4C3)CC2)CN1 (centres undefined) | 24% | 20% | 23% | 28% |  |  |  |
| O=C1COC2(CCN(CCc3ccc(Cl)cc3)CC2)CN1 |  |  |  |  |  |  | Decrease in SBP [14]: Not significant; Decrease in SBP [15]: Not significant; Decrease in SBP [16]: Not significant; Decrease in SBP [17]: Not significant |
| O=C1COC2(CCN(CCc3ccc(F)cc3)CC2)CN1 |  |  |  |  |  |  | Decrease in SBP [14]: Not significant; Decrease in SBP [15]: Not significant; Decrease in SBP [16]: Not significant; Decrease in SBP [17]: Not significant |
| CC1OC2(CCN(CCc3c[nH]c4ccccc34)CC2)CN(C)C1=O (centres undefined) |  |  |  | 32% | Not significant | Not significant | Decrease in SBP [6]: Not significant |
| COC1(CNC(C)=O)CCN(CCc2c[nH]c3ccccc23)CC1 |  |  |  | 17% | Not significant | Not significant | Decrease in SBP [6]: Not significant |
| CN1CC2(CCN(CC(O)C3COc4ccccc4O3)CC2)OCC1=O (stereo in doubt; 60) |  |  |  |  |  |  | Decrease in SBP [22]: 33%; Decrease in SBP [20]: 41%; Decrease in SBP [23]: 17% |
| CCC(=O)NCC1CCN(CCc2c[nH]c3ccccc23)CC1 | 23% |  | 15% | 23% |  | Not significant |  |
| CCN1CC2(CCN(CCc3c[nH]c4ccccc34)CC2)OCC1=O | 33% | 42% | 28% | 55% |  |  | Decrease in SBP [9]: 22%; Decrease in SBP [10]: 33%; Decrease in SBP [11]: 21%; Decrease in SBP [12]: 30% |
| O=C1COC2(CCN(CCCOc3ccccc3)CC2)CN1 |  |  |  |  |  |  | Decrease in SBP [14]: Not significant; Decrease in SBP [15]: Not significant; Decrease in SBP [16]: Not significant; Decrease in SBP [17]: Not significant |
| CC1OC2(CCN(CCc3c[nH]c4ccccc34)CC2)CNC1=O (centres undefined) | 36% | 26% | 21% | 30% |  |  |  |
| O=C(NCC1CCN(CCc2c[nH]c3ccccc23)CC1)c1ccccc1 | 27% | 32% | 30% |  |  |  | Decrease in SBP [8]: Not significant |
| CCCN1CC2(CCN(CCc3c[nH]c4ccccc34)CC2)OCC1=O | 22% | 39% | 22% | 47% |  |  | Decrease in SBP [9]: 18%; Decrease in SBP [10]: 26%; Decrease in SBP [11]: 16%; Decrease in SBP [12]: 24% |
